Legend:
Conditions in all cases: tested as the 18F-labelled form
Rattus norvegicus [1] = species on record: Rattus norvegicus; assay: Regional uptake of [18F]-AFA in frontal cortex of rat pretreated with compound 7c; n=3; type: functional, organism-based
Rattus norvegicus [2] = species on record: Rattus norvegicus; assay: Regional uptake of [18F]AFA in blood of rat pretreated with compound nisoxetine; n=3; type: functional, organism-based
Procedure, shortened: (§1)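 Male Sprague-Dawley rats, three per group, received blocker (2 mg/kg iv in saline) or saline only (controls) 10–15 min before about 20 µCi of tail-vein F-18 radioligand. Killed 60 min after tracer. Blood and brain regions weighed and gamma-counted. %ID/g was decay- and tail-corrected; mean ± SD.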

Rattus norvegicus [3] = species on record: Rattus norvegicus; assay: Regional uptake of [18F]AFA in striatum of rat pretreated with compound citalopram; n=3; type: functional, organism-based; procedure, shortened: as §1
[4] = target: Sodium-dependent serotonin transporter (Rattus norvegicus) (UniProt P31652); assay: Specific binding of [18F]-AFA in rat striatum after nisoxetine treatment; n=3; type: functional, tissue-based
Sequence of Sodium-dependent serotonin transporter (Rattus norvegicus) (P31652 whole entry): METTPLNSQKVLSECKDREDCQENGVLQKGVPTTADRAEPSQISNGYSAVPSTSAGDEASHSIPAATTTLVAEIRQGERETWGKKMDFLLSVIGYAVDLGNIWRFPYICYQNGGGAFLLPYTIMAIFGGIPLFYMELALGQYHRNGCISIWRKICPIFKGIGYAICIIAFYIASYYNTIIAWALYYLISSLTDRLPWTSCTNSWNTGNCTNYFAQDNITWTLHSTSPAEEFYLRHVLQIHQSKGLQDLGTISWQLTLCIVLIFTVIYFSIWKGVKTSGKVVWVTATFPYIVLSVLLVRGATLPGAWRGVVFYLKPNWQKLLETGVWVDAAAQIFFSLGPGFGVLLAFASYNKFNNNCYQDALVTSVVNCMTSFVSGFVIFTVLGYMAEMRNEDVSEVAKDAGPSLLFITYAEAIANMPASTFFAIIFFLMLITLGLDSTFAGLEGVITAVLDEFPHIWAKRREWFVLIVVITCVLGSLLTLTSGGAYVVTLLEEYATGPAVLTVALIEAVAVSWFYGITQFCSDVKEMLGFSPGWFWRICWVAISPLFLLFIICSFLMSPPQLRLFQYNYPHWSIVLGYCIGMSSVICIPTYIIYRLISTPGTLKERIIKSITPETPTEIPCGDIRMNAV
Procedure, shortened: (§2)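 Rats, three per group, were pretreated iv with blocker at 2 mg/kg in saline, or with saline as control, 10–15 min before tail-vein F-18 radioligand (about 20 µCi). Killed at 60 min and regional %ID/g determined. Specific binding = (region activity − cerebellum activity)/cerebellum activity; mean ± SD.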

Rattus norvegicus [5] = species on record: Rattus norvegicus; assay: Regional uptake of [18F]AFA in cerebellum of rat pretreated with compound nisoxetine; n=3; type: functional, organism-based; procedure, shortened: as §1
[6] = target: Sodium-dependent serotonin transporter (Rattus norvegicus) (UniProt P31652); assay: Specific binding of [18F]AFA in rat frontal cortex after nisoxetine treatment; n=3; type: functional, tissue-based; procedure, shortened: as §2
Rattus norvegicus [7] = species on record: Rattus norvegicus; assay: Regional uptake of [18F]AFA in thalamus of rat pretreated with compound citalopram; n=3; type: functional, organism-based; procedure, shortened: as §1
Rattus norvegicus [8] = species on record: Rattus norvegicus; assay: Regional uptake of [18F]-AFA in striatum of rat pretreated with compound GBR-12935; n=3; type: functional, organism-based; procedure, shortened: as §1
Rattus norvegicus [9] = species on record: Rattus norvegicus; assay: Regional uptake of [18F]AFA in striatum of rat pretreated with compound nisoxetine; n=3; type: functional, organism-based; procedure, shortened: as §1
[10] = target: Sodium-dependent serotonin transporter (Rattus norvegicus) (UniProt P31652); assay: Specific binding of [18F]AFA in rat hypothalamus after citalopram treatment; n=3; type: functional, tissue-based; procedure, shortened: as §2
[11] = target: Sodium-dependent serotonin transporter (Rattus norvegicus) (UniProt P31652); assay: Specific binding of [18F]AFA in rat striatum after GBR-12935 treatment; n=3; type: functional, tissue-based; procedure, shortened: as §2
Rattus norvegicus [12] = species on record: Rattus norvegicus; assay: Regional uptake of [18F]AFA in cerebellum of rat pretreated with compound citalopram; n=3; type: functional, organism-based; procedure, shortened: as §1
Rattus norvegicus [13] = species on record: Rattus norvegicus; assay: Regional uptake of [18F]-AFA in hypothalamus of rat pretreated with compound nisoxetine; n=3; type: functional, organism-based; procedure, shortened: as §1
Rattus norvegicus [14] = species on record: Rattus norvegicus; assay: Regional uptake of [18F]AFA in hypothalamus of rat pretreated with compound GBR-12935; n=3; type: functional, organism-based; procedure, shortened: as §1
Rattus norvegicus [15] = species on record: Rattus norvegicus; assay: Regional uptake of [18F]AFA in cerebellum of rat pretreated with compound GBR-12935; n=3; type: functional, organism-based; procedure, shortened: as §1
Rattus norvegicus [16] = species on record: Rattus norvegicus; assay: Regional uptake of [18F]AFA in frontal cortex of rat pretreated with compound GBR-12935; n=3; type: functional, organism-based; procedure, shortened: as §1
[17] = target: Sodium-dependent serotonin transporter (Rattus norvegicus) (UniProt P31652); assay: Specific binding of [18F]AFA in rat hypothalamus after nisoxetine treatment; n=3; type: functional, tissue-based; procedure, shortened: as §2
Rattus norvegicus [18] = species on record: Rattus norvegicus; assay: Regional uptake of [18F]AFA in thalamus of rat pretreated with compound nisoxetine; n=3; type: functional, organism-based; procedure, shortened: as §1
Rattus norvegicus [19] = species on record: Rattus norvegicus; assay: Regional uptake of [18F]-AFA in blood of rat pretreated with compound GBR-12935; n=3; type: functional, organism-based; procedure, shortened: as §1
[20] = target: Sodium-dependent serotonin transporter (Rattus norvegicus) (UniProt P31652); assay: Specific binding of [18F]AFA in rat hippocampus after GBR-12935 treatment; n=3; type: functional, tissue-based; procedure, shortened: as §2
Rattus norvegicus [21] = species on record: Rattus norvegicus; assay: Regional uptake of [18F]AFA in thalamus of rat pretreated with compound 7c; n=3; type: functional, organism-based
[22] = target: Sodium-dependent serotonin transporter (Rattus norvegicus) (UniProt P31652); assay: Specific binding of [18F]AFA in rat frontal cortex after GBR-12935 treatment; n=3; type: functional, tissue-based; procedure, shortened: as §2
Rattus norvegicus [23] = species on record: Rattus norvegicus; assay: Regional uptake of [18F]AFA in cerebellum of rat pretreated with compound 7c; n=3; type: functional, organism-based
[24] = target: Sodium-dependent serotonin transporter (Rattus norvegicus) (UniProt P31652); assay: Specific binding of [18F]AFA in rat hypothalamus after GBR-12935 treatment; n=3; type: functional, tissue-based; procedure, shortened: as §2
[25] = target: Sodium-dependent serotonin transporter (Rattus norvegicus) (UniProt P31652); assay: Specific binding of [18F]AFA in rat thalamus after nisoxetine treatment; n=3; type: functional, tissue-based; procedure, shortened: as §2
[26] = target: Sodium-dependent serotonin transporter (Rattus norvegicus) (UniProt P31652); assay: Specific binding in rat hypothalamus at 90 min postinjection in vivo; type: functional, organism-based
Procedure, shortened: (§3)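 Male Sprague-Dawley rats, n=3 per time point, received about 20 µCi of F-18 radioligand in saline iv by tail vein and were killed at 10–120 min. %ID/g was measured with decay and tail-residual correction. Hypothalamic specific binding = (%ID/g hypothalamus − %ID/g cerebellum)/%ID/g cerebellum; mean ± SD.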

Rattus norvegicus [27] = species on record: Rattus norvegicus; assay: Regional uptake of [18F]-AFA in blood of rat pretreated with compound citalopram; n=3; type: functional, organism-based; procedure, shortened: as §1
Rattus norvegicus [28] = species on record: Rattus norvegicus; assay: Regional uptake of [18F]AFA in hypothalamus of rat pretreated with compound citalopram; n=3; type: functional, organism-based; procedure, shortened: as §1
Rattus norvegicus [29] = species on record: Rattus norvegicus; assay: Regional uptake of [18F]AFA in hippocampus of rat pretreated with compound GBR-12935; n=3; type: functional, organism-based; procedure, shortened: as §1
[30] = target: Sodium-dependent serotonin transporter (Rattus norvegicus) (UniProt P31652); assay: Specific binding in rat hypothalamus at 60 min postinjection in vivo; type: functional, organism-based; procedure, shortened: as §3
Rattus norvegicus [31] = species on record: Rattus norvegicus; assay: Regional uptake of [18F]AFA in hypothalamus of rat pretreated with compound 7c; n=3; type: functional, organism-based
Rattus norvegicus [32] = species on record: Rattus norvegicus; assay: Regional uptake of [18F]AFA in blood of rat pretreated with compound 7c; n=3; type: functional, organism-based
Rattus norvegicus [33] = species on record: Rattus norvegicus; assay: Regional uptake of [18F]AFA in hippocampus of rat pretreated with compound nisoxetine; n=3; type: functional, organism-based; procedure, shortened: as §1
[34] = target: Sodium-dependent serotonin transporter (Rattus norvegicus) (UniProt P31652); assay: Specific binding of [18F]AFA in rat frontal cortex after citalopram treatment; n=3; type: functional, tissue-based; procedure, shortened: as §2
[35] = target: Sodium-dependent serotonin transporter (Rattus norvegicus) (UniProt P31652); assay: Specific binding of [18F]AFA in rat thalamus after citalopram treatment; n=3; type: functional, tissue-based; procedure, shortened: as §2
[36] = target: Sodium-dependent serotonin transporter (Rattus norvegicus) (UniProt P31652); assay: Specific binding in rat hypothalamus at 10 min postinjection in vivo; type: functional, organism-based; procedure, shortened: as §3
[37] = target: Sodium-dependent serotonin transporter (Rattus norvegicus) (UniProt P31652); assay: Specific binding of [18F]AFA in rat thalamus after GBR-12935 treatment; n=3; type: functional, tissue-based; procedure, shortened: as §2
[38] = target: Sodium-dependent serotonin transporter (Rattus norvegicus) (UniProt P31652); assay: Specific binding in rat hypothalamus at 30 min postinjection in vivo; type: functional, organism-based; procedure, shortened: as §3
[39] = target: Sodium-dependent serotonin transporter (Rattus norvegicus) (UniProt P31652); assay: Specific binding of [18F]-AFA in rat striatum after citalopram treatment; n=3; type: functional, tissue-based; procedure, shortened: as §2
Rattus norvegicus [40] = species on record: Rattus norvegicus; assay: Regional uptake of [18F]AFA in striatum of rat pretreated with compound 7c; n=3; type: functional, organism-based
[41] = target: Sodium-dependent serotonin transporter (Rattus norvegicus) (UniProt P31652); assay: Specific binding of [18F]AFA in rat hippocampus after nisoxetine treatment; n=3; type: functional, tissue-based; procedure, shortened: as §2
Rattus norvegicus [42] = species on record: Rattus norvegicus; assay: Regional uptake of [18F]AFA in hippocampus of rat pretreated with compound citalopram; n=3; type: functional, organism-based; procedure, shortened: as §1
Rattus norvegicus [43] = species on record: Rattus norvegicus; assay: Regional uptake of [18F]AFA in frontal cortex of rat pretreated with compound nisoxetine; n=3; type: functional, organism-based; procedure, shortened: as §1
Rattus norvegicus [44] = species on record: Rattus norvegicus; assay: Regional uptake of [18F]AFA in frontal cortex of rat pretreated with compound citalopram; n=3; type: functional, organism-based; procedure, shortened: as §1
Rattus norvegicus [45] = species on record: Rattus norvegicus; assay: Regional uptake of [18F]AFA in hippocampus of rat pretreated with compound 7c; n=3; type: functional, organism-based
Rattus norvegicus [46] = species on record: Rattus norvegicus; assay: Regional uptake of [18F]AFA in thalamus of rat pretreated with compound GBR-12935; n=3; type: functional, organism-based; procedure, shortened: as §1
[47] = target: Sodium-dependent serotonin transporter (Rattus norvegicus) (UniProt P31652); assay: Specific binding in rat hypothalamus at 120 min postinjection in vivo; type: functional, organism-based; procedure, shortened: as §3
[48] = target: Sodium-dependent serotonin transporter (Rattus norvegicus) (UniProt P31652); assay: Specific binding of [18F]AFA in rat hippocampus after citalopram treatment; n=3; type: functional, tissue-based; procedure, shortened: as §2

Specific binding [4]: 2.45 %ID/g
Specific binding [6]: 2.88 %ID/g
Specific binding [10]: 0.65 %ID/g
Specific binding [11]: 2.56 %ID/g
Specific binding [17]: 3.82 %ID/g
Specific binding [20]: 2.21 %ID/g
Specific binding [22]: 2.81 %ID/g
Specific binding [24]: 4.3 %ID/g
Specific binding [25]: 3.53 %ID/g
Specific binding (dimensionless ratio) [26]: 5.61
Specific binding [30]: 4.09 %ID/g
Specific binding [34]: 0.64 %ID/g
Specific binding [35]: 0.98 %ID/g
Specific binding [36]: 0.89 %ID/g
Specific binding [37]: 4.57 %ID/g
Specific binding [38]: 2.23 %ID/g
Specific binding [39]: 0.6 %ID/g
Specific binding [41]: 1.96 %ID/g
Specific binding (dimensionless ratio) [47]: 4.92
Specific binding [48]: 0.81 %ID/g
Compound: CN(C)Cc1ccccc1Sc1ccc(F)cc1N
Uptake (Rattus norvegicus [1]): 0.14 %ID/g
Uptake (Rattus norvegicus [2]): 0.1 %ID/g
Uptake (Rattus norvegicus [3]): 0.1 %ID/g
Uptake (Rattus norvegicus [5]): 0.09 %ID/g
Uptake (Rattus norvegicus [7]): 0.13 %ID/g
Uptake (Rattus norvegicus [8]): 0.28 %ID/g
Uptake (Rattus norvegicus [9]): 0.31 %ID/g
Uptake (Rattus norvegicus [12]): 0.06 %ID/g
Uptake (Rattus norvegicus [13]): 0.48 %ID/g
Uptake (Rattus norvegicus [14]): 0.43 %ID/g
Uptake (Rattus norvegicus [15]): 0.09 %ID/g
Uptake (Rattus norvegicus [16]): 0.33 %ID/g
Uptake (Rattus norvegicus [18]): 0.47 %ID/g
Uptake (Rattus norvegicus [19]): 0.09 %ID/g
Uptake (Rattus norvegicus [21]): 0.15 %ID/g
Uptake (Rattus norvegicus [23]): 0.06 %ID/g
Uptake (Rattus norvegicus [27]): 0.08 %ID/g
Uptake (Rattus norvegicus [28]): 0.1 %ID/g
Uptake (Rattus norvegicus [29]): 0.28 %ID/g
Uptake (Rattus norvegicus [31]): 0.13 %ID/g
Uptake (Rattus norvegicus [32]): 0.07 %ID/g
Uptake (Rattus norvegicus [33]): 0.28 %ID/g
Uptake (Rattus norvegicus [40]): 0.12 %ID/g
Uptake (Rattus norvegicus [42]): 0.11 %ID/g
Uptake (Rattus norvegicus [43]): 0.36 %ID/g
Uptake (Rattus norvegicus [44]): 0.11 %ID/g
Uptake (Rattus norvegicus [45]): 0.13 %ID/g
Uptake (Rattus norvegicus [46]): 0.36 %ID/g

From ChEMBL document CHEMBL1145212, “Fluorinated diaryl sulfides as serotonin transporter ligands: synthesis, structure-activity relationship study, and in vivo evaluation of fluorine-18-labeled compounds as PET imaging agents” (J Med Chem, 2005)
